Measurements reported in PubChem BioAssay AID1665 (Sanford-Burnham Center for Chemical Genomics, 2009).
The whole screen tested about 190,000 compounds, of which about 590 (0.31%) were called active.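 The calls were made as follows: active = nuclear translocation activity above 50% at 5 µM, with a well cell count of 50 or more; inconclusive = wells under 50 cells across six images, flagged as toxic; inactive = the rest.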 Only a selection was taken, and actives are over-represented in it overall.

Assay: modulators of beta-catenin nuclear translocation, primary screen, imaging, HeLa cells, immunofluorescence, high-content (AID 1665);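 as to nuclear translocation activity: plate controls were DMSO negative control for no effect and GSK-3 inhibitor IX positive control for full effect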
Details: at 5 µM; cell count: measured here: cell count, cytotoxicity flag; nuclear translocation activity: stronger effect = higher value
In short: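 Assay system: human HeLa cells, native beta-catenin; doses: 5 µM primary, 0.02–20 µM confirmation; incubation: compound treatment 24 h, 37°C, 5% CO2; technique: fluorescence imaging of beta-catenin antibody stain plus DAPI; measure: % activation, nuclear-to-cytoplasmic median beta-catenin signal ratio per cell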

SMILES | cell count [cells] | nuclear translocation activity
Cc1cc(C(=O)NNS(=O)(=O)c2ccccc2C(F)(F)F)nn1C(C)(C)C | 1120 | -2.9% (inactive)
CCOC(=O)Cc1cc(=O)[nH]c(/N=C(\N)Nc2ccc(OC)cc2)n1 | 1300 | -0.7% (inactive)
Cc1cc(C(=O)N/N=C/c2ccccc2[N+](=O)[O-])c(C)o1 | 1070 | -0.2% (inactive)
Cn1c(SCC(=O)N2CCOCC2)nnc1-c1ccc2ncccc2c1 | 1320 | 0.1% (inactive)
Cc1ccc(N=C2NC(=O)/C(=C/C=C/c3ccco3)S2)cc1C | 321 | 58.6% (active)
O=[N+]([O-])c1ccc(N=Cc2c(O)ccc3ccccc23)cc1 | 1330 | 0.8% (inactive)
O=C(Nc1cccnc1Oc1ncnc2cc(Cl)ccc12)c1ccc(F)cc1 | 1330 | -0.5% (inactive)
CC(=O)NNC(=O)c1csc(Cc2c(Cl)sc3ccc(Cl)cc23)n1 | 1250 | -0.8% (inactive)
COc1ccc(CCNC(=O)C(=O)Nc2ccc3nc4n(c(=O)c3c2)CCCCC4)cc1OC | 1400 | 0.2% (inactive)
Nc1nnnn1/N=C/c1cc([N+](=O)[O-])ccc1O | 1250 | 2.2% (inactive)
COc1ccc(OCC(=O)NNC(=O)c2cccc(C)c2)cc1 | 1060 | -0.2% (inactive)
O=C(O)CC1(CC(=O)Nc2cccc(C(F)(F)F)c2)CCCC1 | 1260 | 0.5% (inactive)
COC(=O)c1c(C)oc(C)c1S(=O)(=O)Nc1ccc(C(C)C)cc1 | 1320 | -1.4% (inactive)
CC[C@]1(O)C[C@@H]2CN(CCc3c([nH]c4ccccc34)[C@@](C(=O)OC)(c3cc4c(cc3OC)N(C)[C@H]3[C@@](O)(C(=O)OC)[C@H](OC(C)=O)[C@]5(CC)C=CCN6CC[C@]43[C@@H]65)C2)C1 | 560 | -2% (inactive)
CCOC(=O)c1c(NC(=O)NC(C)(C)C)sc2c1CCN(C)C2 | 1280 | 0.5% (inactive)
Cc1cc(=O)[nH]c(N/N=C/c2ccc3c(c2)OCCO3)n1 | 1320 | -0.5% (inactive)
CC(CNS(=O)(=O)c1ccc(Br)cc1)CN(C)C (stereo not drawn) | 1320 | 0.2% (inactive)
Cc1onc(NC(=O)c2ccc([N+](=O)[O-])o2)c1Br | 1260 | 5.1% (inactive)
O=C(O)C(F)(F)C(NCc1ccccc1)c1ccccc1 (stereo not drawn) | 1280 | 0% (inactive)
Cc1[nH]n(-c2ccccc2)c(=O)c1N=Nc1ccccc1C(=O)N1CCCCC1 | 1360 | 0.5% (inactive)
COc1ccc(CCN2C(=O)CC(N3CCC(C(N)=O)CC3)C2=O)cc1OC (stereo not drawn) | 1240 | 0.6% (inactive)
CN(C)C(=O)c1coc2nc3ccccc3nc12 | 1300 | -0.3% (inactive)

SMILES | cell count [cells] | nuclear translocation activity
Cc1ccc(C(=O)N/C(=C\c2ccco2)C(=O)NC2CCS(=O)(=O)C2)cc1 (stereo not drawn) | 1360 | -0.2% (inactive)
COc1ccc(-c2nn(C)c(=O)c3ccccc23)cc1CNC(=O)C1CCCCC1 | 1350 | 0.1% (inactive)
COCCCn1c(-c2cccs2)nc2nc3ccccc3nc21 | 1370 | -0.5% (inactive)
O=C(N/N=C/c1cccc([N+](=O)[O-])c1)c1ccncc1 | 1370 | -0.3% (inactive)
Nc1nonc1-c1nc2ccccc2n1Cc1ccc(F)cc1 | 778 | -0.5% (inactive)
CCOc1ccccc1N1CN(Cc2ccccc2)CNC1=S | 1340 | -1.3% (inactive)
Cc1c(C(=O)N/N=C/c2ccccc2)[nH]c2c([N+](=O)[O-])cccc12 | 474 | 69.8% (active)
COC(=O)c1sc(SC)c(S(=O)(=O)C(C)C)c1N/N=C(\C#N)S(=O)(=O)c1ccccn1 | 1240 | -2.6% (inactive)
Cc1ccc(C(=O)Nc2nc(N)n(-c3ccccc3)n2)cc1 | 1180 | -1.1% (inactive)
COc1cc2c(cc1OC)C(/C=C/c1ccco1)=NCC2 | 1310 | 2% (inactive)
O=C(N/N=C/c1ccc([N+](=O)[O-])cc1)c1c[nH]c2ccccc12 | 1150 | -1.5% (inactive)
Cc1cc(=O)[nH]c(S)c1C#N | 1290 | -0.9% (inactive)
Cc1ccc2[nH]c(=O)c(CC=C(Cl)Cl)c(C)c2c1 | 484 | -1.1% (inactive)
COc1ccc(N2C(=O)c3ccccc3NC2c2ccc(OC)c(CN3CCOCC3)c2)cc1 (stereo not drawn) | 1290 | 0.6% (inactive)
CC1=NNC(=O)C1CCC(=O)N/N=C(\C)c1ccc(Cl)cc1 (stereo not drawn) | 1240 | 0.6% (inactive)
COc1ccc(Nc2nc(Cl)nc(NCc3ccco3)n2)cc1 | 1380 | 3% (inactive)
COc1ccc(Nc2cc(C)nc(-n3nc(C)cc3C)n2)cc1 | 451 | 249% (active)
CCc1cccc(CC)c1NC(=S)Nc1ccc2cn[nH]c2c1 | 1270 | 0.8% (inactive)
Cc1cc(F)ccc1NC(=O)C(C)n1c2ccccc2c2nc(=O)cc(C)n21 (stereo not drawn) | 1290 | -0.2% (inactive)
O=C(NCC1CCCO1)c1ccccc1-c1nc(-c2ccccc2Cl)no1 (stereo not drawn) | 1310 | 0% (inactive)
Oc1ccc2ccccc2c1C=Nc1ccccc1 | 1230 | 1.3% (inactive)
Nc1nonc1-c1nc2ccccc2n1CCC(=O)O | 899 | -2% (inactive)
